# Measurements pooled from the literature.
# Target: NUAK family SNF1-like kinase 1 (NUAK1, Homo sapiens, UniProt O60285)
# Residues used in one study (O60285 1-661): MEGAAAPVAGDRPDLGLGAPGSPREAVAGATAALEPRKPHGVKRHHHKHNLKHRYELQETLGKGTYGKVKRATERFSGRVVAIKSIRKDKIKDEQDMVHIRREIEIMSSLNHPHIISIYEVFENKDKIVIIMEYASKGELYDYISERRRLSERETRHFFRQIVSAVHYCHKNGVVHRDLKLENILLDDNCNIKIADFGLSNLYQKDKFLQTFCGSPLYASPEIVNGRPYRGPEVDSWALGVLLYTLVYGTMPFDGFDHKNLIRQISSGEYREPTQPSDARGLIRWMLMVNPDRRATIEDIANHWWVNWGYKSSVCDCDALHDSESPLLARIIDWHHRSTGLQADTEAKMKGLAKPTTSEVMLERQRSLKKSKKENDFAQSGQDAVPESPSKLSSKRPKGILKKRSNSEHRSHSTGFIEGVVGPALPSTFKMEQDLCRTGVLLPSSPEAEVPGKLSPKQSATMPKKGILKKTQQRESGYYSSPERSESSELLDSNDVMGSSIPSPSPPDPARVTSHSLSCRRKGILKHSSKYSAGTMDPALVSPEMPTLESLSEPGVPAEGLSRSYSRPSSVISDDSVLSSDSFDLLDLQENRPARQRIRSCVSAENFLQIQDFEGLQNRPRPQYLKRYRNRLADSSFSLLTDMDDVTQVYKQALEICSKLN
SMILES,read-out,technique,tested at,remaining binding [%]
Cn1cc(Cl)c2c(Oc3c(F)cc(Nc4cc(Cl)nc(N)n4)cc3F)ccnc21,cell-free assay,competition with immobilised ligand,0.1 µM,96
c1cnn2ncc(-c3ccnc(N4CCC45COC5)n3)c2c1,binding,,1 µM,100
COc1cnc(Nc2cccc(S(N)(=O)=O)c2)nc1N1CCN(c2ccccc2)C(=O)C1,binding,competition with immobilised ligand,1 µM,86
COc1ccnn2ncc(-c3ccnc(N(C)C)n3)c12,binding,,1 µM,82
Cc1cnc(Nc2ccc(C(=O)N3CCC(N4CCCC4)CC3)cc2)nc1-c1cc2ccccc2s1,binding,competition with immobilised ligand,1 µM,2.7
CC(=O)N1CCC(c2ccc(C(=O)NC3=NCCN3)cc2C(F)(F)F)CC1,cell-free assay,competition with immobilised ligand,1 µM,98
COc1ncc2cc3ccccc3nc2c1C#N,cell-free assay,competition with immobilised ligand,5 µM,87
N[C@H]1CCN(c2nccc(-c3cnn4ncccc34)n2)C1,binding,,1 µM,63
O=C(NCc1ncc(C(F)(F)F)cc1Cl)c1ccc2c(c1)C1(CCS(=O)(=O)CC1)[C@H](C1CC1)N2S(=O)(=O)c1ccc(F)cc1,cell-free assay,competition with immobilised ligand,1 µM,83
C[C@@H]1CCN(c2nccc(-c3cnn4ncccc34)n2)C1,binding,,1 µM,93
O=C(c1ccc(Nc2ncc(Cl)c(-c3cc4ccccc4s3)n2)cc1)N1CCC(N2CCCC2)CC1,binding,competition with immobilised ligand,1 µM,2.6
C[C@H](c1ccnc(Nc2nc3ccc(-c4cc(N(C)C)ncn4)cc3[nH]2)c1)N1CCN(C(=O)CC(F)(F)F)CC1,cell-free assay,competition with immobilised ligand,0.1 µM,93
O=C(NCC1CCOCC1)c1n[nH]cc1NC(=O)c1c(F)cccc1F,binding,competition with immobilised ligand,1 µM,100
CN(C)c1nccc(-c2cnn3ncccc23)n1,binding,,1 µM,97
CCC(=N\O)/C(C)=C/c1ccc(F)cc1,cell-free assay,competition with immobilised ligand,1 µM,100
O=C(c1ccc(Nc2nccc(-c3cc4ccccc4s3)n2)cc1)N1CCC(N2CCCC2)CC1,binding,competition with immobilised ligand,1 µM,22
CN(C)c1ncc(F)c(-c2cnn3ncccc23)n1,binding,,1 µM,100
O=C(NC[C@@H]1[C@H]2CN(C(=O)OCc3cc(C(F)(F)F)cc(C(F)(F)F)c3)C[C@@H]12)c1ccc2[nH]nnc2c1,cell-free assay,competition with immobilised ligand,1 µM,87
CCN1CCN(Cc2ccc(C(=O)Nc3ccc(C)c(Oc4ccc5c(c4)CC(=O)N5)c3)cc2C(F)(F)F)CC1,binding,competition with immobilised ligand,1 µM,100
